Assay results published in ChEMBL document CHEMBL1821615 (J Med Chem, 2011).
The source made the active and inactive calls. No cut-off for these calls is given here.

Legend:
BXPC-3 [1] = experiment: Drug uptake in human BxPC3 cells assessed as decreased uptake at increasing cell density at 25 nM after 30 min by flow cytometric analysis; assay type: ADME, cell-based; conditions: bxpc-3, 0.5 h
Method in brief: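 BxPC3 cells seeded at increasing densities to give subconfluent (dividing) through confluent (quiescent) cultures. Next day, cells treated with compound at 25 nM for 30 min at 37 °C, and fluorescence intensity measured by flow cytometry.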

BXPC-3 [2] = experiment: Cellular uptake in human BxPC3 cells assessed as decrease drug uptake at 25 nM measured after 60 mins by flow cytometric analysis in presence of clathrin inhibitor phenylarsine oxide; assay type: ADME, cell-based; conditions: bxpc-3, 1 h
Method in brief: (§1)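 BxPC3 cells pretreated 60 min at 37 °C with phenylarsine oxide (10 µM; clathrin route) or Filipin III (5 µg/mL; caveolin route), or DMSO vehicle, then washed and resuspended in medium. Compound added at 25 nM; mean FL1 fluorescence read by flow cytometry in kinetic mode over 60 min, expressed as percent of maximum signal.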

BXPC-3 [3] = experiment: Drug uptake in human BxPC3 cells assessed as decrease drug uptake at 25 nM measured after 60 mins by flow cytometric analysis in presence of caveolin inhibitor Filipin 3; assay type: ADME, cell-based; conditions: bxpc-3, 1 h; method in brief: as §1
[4] = Displacement of [3H]-DTG from sigma 2 receptor from rat liver in presence of pantazocine
[5] = Selectivity ratio of IC50 for guinea pig brain sigma 1 receptor to IC50 for rat liver sigma 2 receptor
Method in brief: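 Sigma-1 binding used (+)-[3H]-pentazocine (34 Ci/mmol); sigma-2 binding used [3H]-DTG (30 Ci/mmol), per the Matsumoto et al. method. IC50 taken from six to nine test concentrations in two or three experiments, each in duplicate.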

[6] = molecular target: Sigma non-opioid intracellular receptor 1 (Cavia porcellus, UniProt Q60492); experiment: Displacement of [3H]-pentazocine from sigma 1 receptor from guinea pig brain membrane
BXPC-3 [7] = experiment: Cytotoxicity against human BxPC3 cells during nonproliferating stage assessed as decreased cell death at 100 uM after 18 hrs by crystal violet staining; assay type: functional, cell-based
Method in brief: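 BxPC3 cells seeded at increasing densities (1 × 10^5 to 9 × 10^5) 24 h before treatment with 100 µM sigma-2 agonist. After 18 h, washed, fixed in 4% paraformaldehyde 30 min at 37 °C, crystal violet stained 15 min at 37 °C, and imaged by densitometry. Viability given as percent density relative to DMSO-treated cells.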

Sequence of Sigma non-opioid intracellular receptor 1 (Q60492 whole entry): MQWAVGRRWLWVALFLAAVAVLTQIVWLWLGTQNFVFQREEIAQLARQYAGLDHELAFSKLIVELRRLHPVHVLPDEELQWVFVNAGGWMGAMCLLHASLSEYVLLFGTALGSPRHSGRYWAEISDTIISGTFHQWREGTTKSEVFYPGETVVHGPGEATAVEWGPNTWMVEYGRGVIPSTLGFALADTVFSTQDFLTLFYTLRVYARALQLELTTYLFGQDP

Ki [4] [nM] | Ki [6] [nM] | SMILES | Drug uptake (BXPC-3 [1]) | Drug uptake (BXPC-3 [2]) [%] | Drug uptake (BXPC-3 [3]) [%] | Ratio Ki [5] | Activity (BXPC-3 [7])
– | – | Fc1cccc(F)c1[C@H]1CC[C@@H](N2CCN(C3CCCCC3)CC2)CC1 | – | – | – | – | inactive
5020 | > 5000 | COc1cccc2c1CCCC2CCCN1CCN(C2CCN(CCCCCCNS(=O)(=O)c3cccc4c(N(C)C)cccc34)CC2)CC1 (stereo not given) | – | – | – | – | –
20.8 | 9.08 | CN(C)c1cccc2c(S(=O)(=O)NCCCCCCOc3cccc4c3CCCC4CCCN3CCN(C4CCCCC4)CC3)cccc12 (stereo not given) | – | – | – | – | –
39.3 | 96.2 | O=[N+]([O-])c1ccc(NCCOCCOc2cccc3c2CCCC3CCCN2CCN(C3CCCCC3)CC2)c2nonc12 (stereo not given) | – | – | – | 2.5 | –
1720 | 2570 | COc1cccc2c1CCCC2CCCN1CCN(C2CCN(CCCCCCNc3ccc([N+](=O)[O-])c4nonc34)CC2)CC1 (stereo not given) | – | – | – | – | –
25.7 | 19.8 | CN(C)c1cccc2c(S(=O)(=O)NCCOCCOc3cccc4c3CCCC4CCCN3CCN(C4CCCCC4)CC3)cccc12 (stereo not given) | – | – | – | – | –

SMILES | Ki [4] [nM] | Ki [6] [nM] | Drug uptake (BXPC-3 [1]) | Drug uptake (BXPC-3 [2]) [%] | Drug uptake (BXPC-3 [3]) [%] | Ratio Ki [5] | Activity (BXPC-3 [7])
O=[N+]([O-])c1ccc(NCCCCCCOc2cccc3c2CCCC3CCCN2CCN(C3CCCCC3)CC2)c2nonc12 (stereo not given) | 10.8 | 78.7 | Not Active | 69 | 50 | 8 | –
COc1cccc2c1CCCC2CCCN1CCN(C2CCCCC2)CC1 (stereo not given) | 0.68 | – | – | – | – | – | inactive
